# Measurements taken from ChEMBL document CHEMBL1255409, “In vitro activity of ceftaroline against 623 diverse strains of anaerobic bacteria” (2010).
# Key:
# Format in all cases: functional
# [1] = tested on: Bacteroides thetaiotaomicron; experiment: Antimicrobial activity against Bacteroides thetaiotaomicron under anaerobic conditions after 44 hrs by CLSI-M11-47 protocol based agar dilution method
# In short: (§1)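 Reference agar dilution per CLSI M11-A7 with plates made on test day. Clinical isolates were stored at −70°C in 20% skim milk, subcultured twice, and 48-h cell paste was suspended in brucella broth to 0.5 McFarland. About 10^5 CFU/spot was applied with a Steers replicator. Plates were incubated 44 h at 37°C anaerobically. MIC was the lowest concentration giving complete inhibition or marked growth reduction versus the drug-free control.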
# [2] = tested on: Clostridium celerecrescens; experiment: Antimicrobial activity against Clostridium celerecrescens under anaerobic conditions after 44 hrs by CLSI-M11-47 protocol based agar dilution method; conditions: Lacrimispora celerecrescens; in short: as §1
# Eubacterium limosum = experiment: Antimicrobial activity against Eubacterium limosum under anaerobic conditions after 44 hrs by CLSI-M11-47 protocol based agar dilution method; in short: as §1
# Clostridium baratii = experiment: Antimicrobial activity against Clostridium baratii under anaerobic conditions after 44 hrs by CLSI-M11-47 protocol based agar dilution method
# [3] = tested on: Lacticaseibacillus rhamnosus; experiment: Antimicrobial activity against Lactobacillus rhamnosus under anaerobic conditions after 44 hrs by CLSI-M11-47 protocol based agar dilution method
# In short: (§2)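 Clinical isolates were stored at −70°C in 20% skim milk and identified phenotypically or by partial 16S rRNA sequencing. Each strain was subcultured twice from frozen stock. Cell paste from 48-h cultures was suspended in brucella broth to a 0.5 McFarland standard. About 10^5 CFU per spot were applied by Steers replicator to agar dilution plates prepared on the day of testing. Plates were incubated 44 h at 37°C in an anaerobic chamber. MIC was taken as the lowest concentration giving complete inhibition or marked reduction of growth versus the drug-free control.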
# Clostridium tertium = experiment: Antimicrobial activity against Clostridium tertium under anaerobic conditions after 44 hrs by CLSI-M11-47 protocol based agar dilution method; in short: as §1
# Eggerthella lenta = experiment: Antimicrobial activity against Eggerthella lenta under anaerobic conditions after 44 hrs by CLSI-M11-47 protocol based agar dilution method; in short: as §1
# Prevotella bergensis = experiment: Antimicrobial activity against Prevotella bergensis under anaerobic conditions after 44 hrs by CLSI-M11-47 protocol based agar dilution method; conditions: Hallella bergensis; in short: as §2
# Atopobium parvulum = experiment: Antimicrobial activity against Atopobium parvulum under anaerobic conditions after 44 hrs by CLSI-M11-47 protocol based agar dilution method; conditions: Lancefieldella parvula; in short: as §1
# Actinomyces turicensis = experiment: Antimicrobial activity against Actinomyces turicensis under anaerobic conditions after 44 hrs by CLSI-M11-47 protocol based agar dilution method; conditions: Schaalia turicensis; in short: as §1
# Fusobacterium mortiferum = experiment: Antimicrobial activity against Fusobacterium mortiferum under anaerobic conditions after 44 hrs by CLSI-M11-47 protocol based agar dilution method; in short: as §1
# Clostridioides difficile = experiment: Antimicrobial activity against Clostridium difficile under anaerobic conditions after 44 hrs by CLSI-M11-47 protocol based agar dilution method; in short: as §1
# Clostridium cadaveris = experiment: Antimicrobial activity against Clostridium cadaveris under anaerobic conditions after 44 hrs by CLSI-M11-47 protocol based agar dilution method; in short: as §1
# Schaalia meyeri = experiment: Antimicrobial activity against Actinomyces meyeri under anaerobic conditions after 44 hrs by CLSI-M11-47 protocol based agar dilution method; in short: as §1
# Clostridium bolteae = experiment: Antimicrobial activity against Clostridium bolteae under anaerobic conditions after 44 hrs by CLSI-M11-47 protocol based agar dilution method; conditions: Enterocloster bolteae; in short: as §1
# Bacteroides fragilis = experiment: Antimicrobial activity against Bacteroides fragilis under anaerobic conditions after 44 hrs by CLSI-M11-47 protocol based agar dilution method; in short: as §1
# Anaerococcus tetradius = experiment: Antimicrobial activity against Anaerococcus tetradius under anaerobic conditions after 44 hrs by CLSI-M11-47 protocol based agar dilution method; in short: as §1
# Mogibacterium timidum = experiment: Antimicrobial activity against Mogibacterium timidum under anaerobic conditions after 44 hrs by CLSI-M11-47 protocol based agar dilution method; in short: as §2
# Hoylesella loescheii = experiment: Antimicrobial activity against Prevotella loescheii under anaerobic conditions after 44 hrs by CLSI-M11-47 protocol based agar dilution method; in short: as §2
# Phocaeicola vulgatus = experiment: Antimicrobial activity against Bacteroides vulgatus under anaerobic conditions after 44 hrs by CLSI-M11-47 protocol based agar dilution method; in short: as §1
# Prevotella disiens = experiment: Antimicrobial activity against Prevotella disiens under anaerobic conditions after 44 hrs by CLSI-M11-47 protocol based agar dilution method; in short: as §2
smiles,measurement,setting,value
CCO/N=C(\C(=O)N[C@@H]1C(=O)N2C(C(=O)[O-])=C(Sc3nc(-c4cc[n+](C)cc4)cs3)CS[C@H]12)c1nsc(NP(=O)(O)O)n1 [CEFTAROLINE FOSAMIL],MIC50,[1],64 µg/mL
same,MIC90,[1],> 64 µg/mL
same,MIC50,[2],0.5 µg/mL
same,MIC90,[2],16 µg/mL
same,MIC50,Eubacterium limosum,0.125 µg/mL
same,MIC90,Eubacterium limosum,0.25 µg/mL
same,MIC50,Clostridium baratii,0.5 µg/mL
same,MIC90,Clostridium baratii,16 µg/mL
same,MIC50,[3],0.5 µg/mL
same,MIC90,[3],1 µg/mL
same,MIC50,Clostridium tertium,0.5 µg/mL
same,MIC90,Clostridium tertium,16 µg/mL
same,MIC50,Eggerthella lenta,8 µg/mL
same,MIC90,Eggerthella lenta,16 µg/mL
same,MIC50,Prevotella bergensis,2 µg/mL
same,MIC90,Prevotella bergensis,32 µg/mL
same,MIC50,Atopobium parvulum,0.125 µg/mL
same,MIC90,Atopobium parvulum,0.25 µg/mL
same,MIC50,Actinomyces turicensis,0.015 µg/mL
same,MIC90,Actinomyces turicensis,0.25 µg/mL
same,MIC50,Fusobacterium mortiferum,8 µg/mL
same,MIC90,Fusobacterium mortiferum,32 µg/mL
same,MIC50,Clostridioides difficile,0.5 µg/mL
same,MIC90,Clostridioides difficile,16 µg/mL
same,MIC50,Clostridium cadaveris,0.5 µg/mL
same,MIC90,Clostridium cadaveris,16 µg/mL
same,MIC50,Schaalia meyeri,0.015 µg/mL
same,MIC90,Schaalia meyeri,0.25 µg/mL
same,MIC50,Clostridium bolteae,1 µg/mL
same,MIC90,Clostridium bolteae,2 µg/mL
same,MIC50,Bacteroides fragilis,16 µg/mL
same,MIC90,Bacteroides fragilis,64 µg/mL
same,MIC50,Anaerococcus tetradius,0.03 µg/mL
same,MIC90,Anaerococcus tetradius,0.125 µg/mL
same,MIC50,Mogibacterium timidum,0.125 µg/mL
same,MIC90,Mogibacterium timidum,0.25 µg/mL
same,MIC50,Hoylesella loescheii,2 µg/mL
same,MIC90,Hoylesella loescheii,32 µg/mL
same,MIC50,Phocaeicola vulgatus,64 µg/mL
same,MIC90,Phocaeicola vulgatus,> 64 µg/mL
same,MIC50,Prevotella disiens,2 µg/mL
same,MIC90,Prevotella disiens,32 µg/mL
CO/N=C(\C(=O)N[C@@H]1C(=O)N2C(C(=O)O)=C(CSc3nc(=O)c(O)nn3C)CS[C@H]12)c1csc(N)n1 [CEFTRIAXONE],MIC50,[1],> 64 µg/mL
same,MIC90,[1],> 64 µg/mL
same,MIC50,[2],2 µg/mL
same,MIC90,[2],64 µg/mL
same,MIC50,Eubacterium limosum,0.5 µg/mL
same,MIC90,Eubacterium limosum,2 µg/mL
same,MIC50,Clostridium baratii,2 µg/mL
same,MIC90,Clostridium baratii,64 µg/mL
same,MIC50,[3],32 µg/mL
same,MIC90,[3],64 µg/mL
same,MIC50,Clostridium tertium,2 µg/mL
same,MIC90,Clostridium tertium,64 µg/mL
same,MIC50,Eggerthella lenta,> 64 µg/mL
same,MIC90,Eggerthella lenta,> 64 µg/mL
same,MIC50,Prevotella bergensis,1 µg/mL
same,MIC90,Prevotella bergensis,8 µg/mL
same,MIC50,Atopobium parvulum,0.5 µg/mL
same,MIC90,Atopobium parvulum,2 µg/mL
same,MIC50,Actinomyces turicensis,0.125 µg/mL
same,MIC90,Actinomyces turicensis,0.5 µg/mL
same,MIC50,Fusobacterium mortiferum,> 64 µg/mL
same,MIC90,Fusobacterium mortiferum,> 64 µg/mL
same,MIC50,Clostridioides difficile,2 µg/mL
same,MIC90,Clostridioides difficile,64 µg/mL
same,MIC50,Clostridium cadaveris,2 µg/mL
same,MIC90,Clostridium cadaveris,64 µg/mL
same,MIC50,Schaalia meyeri,0.125 µg/mL
same,MIC90,Schaalia meyeri,0.5 µg/mL
same,MIC50,Clostridium bolteae,4 µg/mL
same,MIC90,Clostridium bolteae,32 µg/mL
same,MIC50,Bacteroides fragilis,32 µg/mL
same,MIC90,Bacteroides fragilis,64 µg/mL
same,MIC50,Anaerococcus tetradius,0.25 µg/mL
same,MIC90,Anaerococcus tetradius,0.5 µg/mL
same,MIC50,Mogibacterium timidum,0.5 µg/mL
same,MIC90,Mogibacterium timidum,2 µg/mL
same,MIC50,Hoylesella loescheii,1 µg/mL
same,MIC90,Hoylesella loescheii,8 µg/mL
same,MIC50,Phocaeicola vulgatus,> 64 µg/mL
same,MIC90,Phocaeicola vulgatus,> 64 µg/mL
same,MIC50,Prevotella disiens,1 µg/mL
same,MIC90,Prevotella disiens,8 µg/mL
